In ChEMBL document CHEMBL5653631, “A Potent and Selective ULK1 Inhibitor Suppresses Autophagy and Sensitizes Cancer Cells to Nutrient Stress” (iScience, 2018):
One block for each compound: values may come before it.

Experiments:
[1] = target: T1, Dual specificity tyrosine-phosphorylation-regulated kinase 2 (Homo sapiens) (UniProt Q92630); assay: Inhibition of human recombinant DYRK2 at 500 nM in presence of ATP by radiometric assay relative to control
T1 sequence (whole entry): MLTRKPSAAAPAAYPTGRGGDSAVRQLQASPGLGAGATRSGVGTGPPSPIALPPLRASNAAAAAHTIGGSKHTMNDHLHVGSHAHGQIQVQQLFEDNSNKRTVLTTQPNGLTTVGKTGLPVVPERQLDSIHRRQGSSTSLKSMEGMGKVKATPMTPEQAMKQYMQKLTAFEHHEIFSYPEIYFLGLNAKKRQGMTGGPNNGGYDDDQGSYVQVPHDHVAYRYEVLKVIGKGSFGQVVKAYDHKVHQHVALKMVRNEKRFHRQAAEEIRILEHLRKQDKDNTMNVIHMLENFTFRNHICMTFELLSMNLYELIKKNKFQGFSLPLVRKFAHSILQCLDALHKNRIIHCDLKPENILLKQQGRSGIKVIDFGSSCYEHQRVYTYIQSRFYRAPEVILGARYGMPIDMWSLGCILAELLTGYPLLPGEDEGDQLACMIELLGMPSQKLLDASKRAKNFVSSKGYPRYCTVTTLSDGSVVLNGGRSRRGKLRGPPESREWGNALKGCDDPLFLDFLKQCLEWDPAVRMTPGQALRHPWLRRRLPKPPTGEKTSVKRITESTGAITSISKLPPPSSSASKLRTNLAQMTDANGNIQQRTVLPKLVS

[2] = target: Ribosomal protein S6 kinase alpha-1 (Homo sapiens) (UniProt Q15418); assay: Inhibition of human recombinant RSK1 at 500 nM in presence of ATP by radiometric assay relative to control
[3] = target: MAP/microtubule affinity-regulating kinase 3 (Homo sapiens) (UniProt P27448); assay: Inhibition of human recombinant MARK3 at 500 nM related to control ULK1
[4] = target: Calcium/calmodulin-dependent protein kinase type 1 (Homo sapiens) (UniProt Q14012); assay: Inhibition of human recombinant CaMK1a at 40 nM in presence of ATP by radiometric assay relative to control
[5] = target: Serine/threonine-protein kinase MRCK beta (Homo sapiens) (UniProt Q9Y5S2); assay: Inhibition of human recombinant MRCKb at 40 nM related to control ULK1
[6] = target: Mitogen-activated protein kinase 14 (Homo sapiens) (UniProt Q16539); assay: Inhibition of human recombinant p38alpha at 40 nM related to control ULK1
[7] = target: Protein kinase C delta type (Homo sapiens) (UniProt Q05655); assay: Inhibition of human recombinant PKCd at 40 nM related to control ULK1
[8] = target: SRSF protein kinase 2 (Homo sapiens) (UniProt P78362); assay: Inhibition of human recombinant SRPK2 at 40 nM related to control ULK1
[9] = target: T2, Activin receptor type-1B (Homo sapiens) (UniProt P36896); assay: Inhibition of human recombinant ALK4 at 15 nM in presence of ATP by radiometric assay relative to control
T2 sequence (whole entry): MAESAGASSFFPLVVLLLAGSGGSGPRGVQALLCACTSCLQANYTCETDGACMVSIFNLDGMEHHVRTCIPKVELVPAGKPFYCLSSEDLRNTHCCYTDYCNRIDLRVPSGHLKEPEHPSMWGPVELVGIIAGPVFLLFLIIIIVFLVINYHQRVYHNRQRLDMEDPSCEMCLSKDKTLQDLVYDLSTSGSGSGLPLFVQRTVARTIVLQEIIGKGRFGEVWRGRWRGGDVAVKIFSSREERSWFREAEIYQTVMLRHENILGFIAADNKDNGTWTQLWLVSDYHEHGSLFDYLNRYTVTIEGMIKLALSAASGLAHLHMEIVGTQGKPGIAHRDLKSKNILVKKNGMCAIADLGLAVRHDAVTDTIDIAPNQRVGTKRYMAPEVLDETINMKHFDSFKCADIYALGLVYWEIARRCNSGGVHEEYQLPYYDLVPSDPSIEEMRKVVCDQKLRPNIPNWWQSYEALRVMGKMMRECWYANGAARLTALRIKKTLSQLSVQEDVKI
In short: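 Panel of 327 recombinant human kinases, each assayed in vitro by radiometric activity assay in duplicate at a single inhibitor concentration per compound, chosen with reference to its ULK1 inhibition. Activity remaining was expressed as percent of vehicle control, and percent inhibition was calculated as 100 minus percent activity remaining.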

[10] = target: Serine/threonine-protein kinase Nek7 (Homo sapiens) (UniProt Q8TDX7); assay: Inhibition of human recombinant NEK7 at 15 nM in presence of ATP by radiometric assay relative to control
[11] = target: RAC-gamma serine/threonine-protein kinase (Homo sapiens) (UniProt Q9Y243); assay: Inhibition of human recombinant AKT3 at 15 nM related to control ULK1
[12] = target: T3, TGF-beta receptor type-1 (Homo sapiens) (UniProt P36897); assay: Inhibition of human recombinant TGFbR1 at 15 nM related to control ULK1
T3 sequence (whole entry): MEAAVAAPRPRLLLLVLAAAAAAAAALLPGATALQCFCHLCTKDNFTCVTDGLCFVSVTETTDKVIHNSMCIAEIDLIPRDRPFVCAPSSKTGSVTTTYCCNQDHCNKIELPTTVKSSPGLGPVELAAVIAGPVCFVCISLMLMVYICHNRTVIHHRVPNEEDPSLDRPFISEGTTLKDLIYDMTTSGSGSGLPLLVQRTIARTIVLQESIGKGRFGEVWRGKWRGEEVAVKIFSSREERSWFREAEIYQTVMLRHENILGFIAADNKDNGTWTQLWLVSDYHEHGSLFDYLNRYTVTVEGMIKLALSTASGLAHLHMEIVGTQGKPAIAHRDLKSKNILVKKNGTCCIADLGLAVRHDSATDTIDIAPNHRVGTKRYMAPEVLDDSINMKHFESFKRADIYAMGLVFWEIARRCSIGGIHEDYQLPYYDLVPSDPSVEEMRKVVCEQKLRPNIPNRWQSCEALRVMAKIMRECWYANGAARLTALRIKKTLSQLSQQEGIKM

[13] = target: T4, Testis-specific serine/threonine-protein kinase 1 (Homo sapiens) (UniProt Q9BXA7); assay: Inhibition of human recombinant TSSK1 at 15 nM related to control ULK1
T4 sequence (whole entry): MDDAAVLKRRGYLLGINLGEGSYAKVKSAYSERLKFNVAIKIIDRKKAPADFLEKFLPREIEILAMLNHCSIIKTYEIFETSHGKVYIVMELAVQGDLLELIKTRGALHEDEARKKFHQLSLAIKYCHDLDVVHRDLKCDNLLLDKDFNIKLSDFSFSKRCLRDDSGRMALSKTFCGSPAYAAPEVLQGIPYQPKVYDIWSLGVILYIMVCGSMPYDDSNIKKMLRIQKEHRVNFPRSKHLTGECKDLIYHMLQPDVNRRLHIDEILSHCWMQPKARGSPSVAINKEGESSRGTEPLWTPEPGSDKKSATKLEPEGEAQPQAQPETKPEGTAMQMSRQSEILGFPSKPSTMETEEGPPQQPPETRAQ

Chain of Serine/threonine-protein kinase MRCK beta (Homo sapiens) (Q9Y5S2 whole entry): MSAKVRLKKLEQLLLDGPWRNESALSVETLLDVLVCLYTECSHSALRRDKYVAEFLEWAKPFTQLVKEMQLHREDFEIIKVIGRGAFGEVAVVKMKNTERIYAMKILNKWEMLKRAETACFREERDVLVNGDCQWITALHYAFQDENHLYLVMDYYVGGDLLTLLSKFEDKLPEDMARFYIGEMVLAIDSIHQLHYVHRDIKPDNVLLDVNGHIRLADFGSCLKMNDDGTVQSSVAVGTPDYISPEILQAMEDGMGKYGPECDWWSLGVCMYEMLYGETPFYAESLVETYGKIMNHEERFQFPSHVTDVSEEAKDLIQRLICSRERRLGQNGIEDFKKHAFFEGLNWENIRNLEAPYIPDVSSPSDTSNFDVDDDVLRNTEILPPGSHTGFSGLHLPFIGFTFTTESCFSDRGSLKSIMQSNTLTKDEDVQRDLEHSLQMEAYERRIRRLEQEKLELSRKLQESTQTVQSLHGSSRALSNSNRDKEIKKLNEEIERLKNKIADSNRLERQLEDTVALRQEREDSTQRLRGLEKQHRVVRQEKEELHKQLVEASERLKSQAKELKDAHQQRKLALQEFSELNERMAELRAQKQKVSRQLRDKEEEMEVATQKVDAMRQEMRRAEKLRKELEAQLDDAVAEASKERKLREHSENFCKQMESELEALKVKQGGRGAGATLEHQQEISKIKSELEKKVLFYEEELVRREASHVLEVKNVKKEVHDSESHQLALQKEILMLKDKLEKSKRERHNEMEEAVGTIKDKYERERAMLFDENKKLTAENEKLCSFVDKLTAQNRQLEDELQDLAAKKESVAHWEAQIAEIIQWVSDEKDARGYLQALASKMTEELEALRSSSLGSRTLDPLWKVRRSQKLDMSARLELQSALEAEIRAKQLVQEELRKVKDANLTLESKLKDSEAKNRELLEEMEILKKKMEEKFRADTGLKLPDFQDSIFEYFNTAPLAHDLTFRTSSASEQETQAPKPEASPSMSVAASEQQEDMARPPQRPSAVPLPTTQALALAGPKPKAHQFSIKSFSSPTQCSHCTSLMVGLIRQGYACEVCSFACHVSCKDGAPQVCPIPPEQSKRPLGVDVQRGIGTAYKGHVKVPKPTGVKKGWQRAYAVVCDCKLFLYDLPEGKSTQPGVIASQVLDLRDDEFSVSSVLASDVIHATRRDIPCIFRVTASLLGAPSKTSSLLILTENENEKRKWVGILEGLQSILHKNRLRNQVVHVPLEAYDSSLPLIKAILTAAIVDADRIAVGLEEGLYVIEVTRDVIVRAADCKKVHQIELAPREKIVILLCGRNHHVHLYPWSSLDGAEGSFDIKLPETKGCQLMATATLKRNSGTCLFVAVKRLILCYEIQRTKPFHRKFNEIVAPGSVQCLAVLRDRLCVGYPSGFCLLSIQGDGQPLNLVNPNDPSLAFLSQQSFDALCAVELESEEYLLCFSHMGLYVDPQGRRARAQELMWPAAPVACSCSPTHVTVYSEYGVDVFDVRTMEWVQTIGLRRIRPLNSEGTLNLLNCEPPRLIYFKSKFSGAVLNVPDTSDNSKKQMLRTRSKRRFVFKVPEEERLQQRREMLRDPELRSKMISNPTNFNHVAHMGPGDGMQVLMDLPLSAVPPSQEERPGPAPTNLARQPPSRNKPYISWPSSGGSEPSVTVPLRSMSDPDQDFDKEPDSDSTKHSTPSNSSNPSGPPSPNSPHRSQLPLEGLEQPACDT
Chain of Mitogen-activated protein kinase 14 (Homo sapiens) (Q16539 whole entry): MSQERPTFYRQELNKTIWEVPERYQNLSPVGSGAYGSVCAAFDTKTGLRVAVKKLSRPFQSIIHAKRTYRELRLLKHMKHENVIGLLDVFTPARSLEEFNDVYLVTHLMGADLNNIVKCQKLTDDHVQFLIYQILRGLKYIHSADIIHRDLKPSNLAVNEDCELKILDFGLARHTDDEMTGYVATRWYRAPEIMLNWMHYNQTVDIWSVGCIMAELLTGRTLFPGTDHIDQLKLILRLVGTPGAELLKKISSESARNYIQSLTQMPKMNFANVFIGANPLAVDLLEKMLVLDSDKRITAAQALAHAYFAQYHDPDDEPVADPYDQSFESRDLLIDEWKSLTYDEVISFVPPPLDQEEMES
Chain of Protein kinase C delta type (Homo sapiens) (Q05655 whole entry, looked up): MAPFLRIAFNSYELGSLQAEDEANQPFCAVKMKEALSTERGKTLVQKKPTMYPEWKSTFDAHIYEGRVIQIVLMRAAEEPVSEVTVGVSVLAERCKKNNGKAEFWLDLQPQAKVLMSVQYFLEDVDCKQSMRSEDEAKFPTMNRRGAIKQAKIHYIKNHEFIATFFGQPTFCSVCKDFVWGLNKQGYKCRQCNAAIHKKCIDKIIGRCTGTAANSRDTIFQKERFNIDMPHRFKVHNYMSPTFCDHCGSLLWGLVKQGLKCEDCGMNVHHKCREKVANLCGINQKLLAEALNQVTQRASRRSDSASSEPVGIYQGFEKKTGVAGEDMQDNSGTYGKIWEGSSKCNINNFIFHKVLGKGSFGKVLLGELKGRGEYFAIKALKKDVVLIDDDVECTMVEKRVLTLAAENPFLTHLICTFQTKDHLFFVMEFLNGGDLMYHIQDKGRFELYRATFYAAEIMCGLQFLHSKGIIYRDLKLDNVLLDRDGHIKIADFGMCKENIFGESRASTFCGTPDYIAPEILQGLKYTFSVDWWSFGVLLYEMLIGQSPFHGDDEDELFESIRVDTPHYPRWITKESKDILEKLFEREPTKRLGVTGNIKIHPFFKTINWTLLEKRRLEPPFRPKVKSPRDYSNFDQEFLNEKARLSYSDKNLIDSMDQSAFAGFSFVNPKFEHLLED
Chain of Serine/threonine-protein kinase Nek7 (Homo sapiens) (Q8TDX7 whole entry, looked up): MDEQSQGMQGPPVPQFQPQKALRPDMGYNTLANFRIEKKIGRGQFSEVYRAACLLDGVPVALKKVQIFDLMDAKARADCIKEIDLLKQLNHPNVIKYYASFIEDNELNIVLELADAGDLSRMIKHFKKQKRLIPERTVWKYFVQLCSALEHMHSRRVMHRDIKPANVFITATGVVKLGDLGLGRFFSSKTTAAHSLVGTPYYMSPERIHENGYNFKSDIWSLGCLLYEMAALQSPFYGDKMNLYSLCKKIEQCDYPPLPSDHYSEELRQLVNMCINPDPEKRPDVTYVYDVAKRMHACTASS
Chain of Calcium/calmodulin-dependent protein kinase type 1 (Homo sapiens) (Q14012 whole entry, looked up): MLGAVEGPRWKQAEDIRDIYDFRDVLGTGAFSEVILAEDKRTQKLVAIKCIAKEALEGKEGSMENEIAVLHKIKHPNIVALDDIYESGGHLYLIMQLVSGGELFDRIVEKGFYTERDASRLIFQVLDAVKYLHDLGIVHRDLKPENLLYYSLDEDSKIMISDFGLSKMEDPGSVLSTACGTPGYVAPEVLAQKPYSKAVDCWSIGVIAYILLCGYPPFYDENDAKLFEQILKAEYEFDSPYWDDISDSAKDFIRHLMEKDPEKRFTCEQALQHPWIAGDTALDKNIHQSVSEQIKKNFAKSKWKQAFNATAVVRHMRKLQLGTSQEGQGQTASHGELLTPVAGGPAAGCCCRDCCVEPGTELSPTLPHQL
Chain of Ribosomal protein S6 kinase alpha-1 (Homo sapiens) (Q15418 whole entry): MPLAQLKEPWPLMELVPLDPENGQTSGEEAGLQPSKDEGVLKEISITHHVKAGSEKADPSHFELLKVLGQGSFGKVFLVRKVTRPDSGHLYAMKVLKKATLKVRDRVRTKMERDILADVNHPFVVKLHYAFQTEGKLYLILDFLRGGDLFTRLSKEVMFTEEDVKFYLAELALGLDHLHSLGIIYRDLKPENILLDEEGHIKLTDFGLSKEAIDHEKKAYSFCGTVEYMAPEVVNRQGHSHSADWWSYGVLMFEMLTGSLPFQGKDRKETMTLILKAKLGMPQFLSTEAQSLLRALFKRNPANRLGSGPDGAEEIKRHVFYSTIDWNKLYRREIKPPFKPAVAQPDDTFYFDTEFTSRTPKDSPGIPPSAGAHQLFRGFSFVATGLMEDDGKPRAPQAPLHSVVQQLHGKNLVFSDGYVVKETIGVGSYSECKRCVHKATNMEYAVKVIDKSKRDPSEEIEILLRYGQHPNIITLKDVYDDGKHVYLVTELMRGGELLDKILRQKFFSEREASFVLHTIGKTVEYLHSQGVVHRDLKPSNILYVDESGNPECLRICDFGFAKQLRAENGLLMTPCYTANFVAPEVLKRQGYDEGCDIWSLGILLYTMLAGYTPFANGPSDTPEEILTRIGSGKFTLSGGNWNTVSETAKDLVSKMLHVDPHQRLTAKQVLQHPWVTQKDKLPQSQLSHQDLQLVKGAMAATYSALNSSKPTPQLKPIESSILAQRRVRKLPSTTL
Chain of SRSF protein kinase 2 (Homo sapiens) (P78362 whole entry, looked up): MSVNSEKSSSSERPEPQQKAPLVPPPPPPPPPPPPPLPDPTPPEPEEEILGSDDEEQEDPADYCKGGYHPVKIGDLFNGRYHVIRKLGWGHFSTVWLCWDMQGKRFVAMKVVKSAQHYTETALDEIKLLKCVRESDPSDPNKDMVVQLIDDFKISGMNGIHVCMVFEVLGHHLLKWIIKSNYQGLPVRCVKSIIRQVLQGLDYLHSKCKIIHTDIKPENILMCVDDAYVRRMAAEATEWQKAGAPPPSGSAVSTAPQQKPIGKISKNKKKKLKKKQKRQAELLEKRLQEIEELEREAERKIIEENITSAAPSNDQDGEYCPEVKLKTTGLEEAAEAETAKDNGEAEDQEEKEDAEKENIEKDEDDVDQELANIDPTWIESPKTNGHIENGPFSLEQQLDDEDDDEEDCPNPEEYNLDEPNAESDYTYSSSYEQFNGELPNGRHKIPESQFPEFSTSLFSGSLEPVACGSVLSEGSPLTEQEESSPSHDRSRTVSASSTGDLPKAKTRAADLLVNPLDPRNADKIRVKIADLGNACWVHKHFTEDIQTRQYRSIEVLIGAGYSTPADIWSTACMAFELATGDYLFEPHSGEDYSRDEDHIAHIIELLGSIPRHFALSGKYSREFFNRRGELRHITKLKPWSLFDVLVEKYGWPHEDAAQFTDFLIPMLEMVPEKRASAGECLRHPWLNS

inhibition [1]: 0%
inhibition [2]: 19%
fold change (FC) [3]: 0.61
SMILES: CNC(=O)c1ccccc1Oc1nc(Nc2cc(OC)c(OC)c(OC)c2)ncc1Br

inhibition [4]: 0%
fold change (FC) [5]: 0.07
fold change (FC) [6]: 0.01
fold change (FC) [7]: 0.04
fold change (FC) [8]: 0.01
SMILES: O=C(N[C@@H](C1CC1)C(F)(F)F)c1cc(-c2cnn3cc(-c4ccc(F)cc4)cnc23)cs1

inhibition [9]: 20%
inhibition [10]: 0%
fold change (FC) [11]: 0.09
fold change (FC) [12]: 0.05
fold change (FC) [13]: 0.26
SMILES: CC(C)[C@H](NC(=O)c1cc(-c2cnn3cc(-c4ccc(OCCN5CCCCC5)cc4)cnc23)cs1)C(F)(F)F
